# Screening data deposited in PubChem by several laboratories.
# FXIa inh 1536 – human FXIa protease inhibitors, primary screen, biochemical, 1536-well | purified FXIa, Boc-Glu-Ala-Arg-AMC fluorogenic substrate | 220,000 tested, 0.14% active | inhibition, % at 5 µM;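 active = inhibition of at least 40%; inactive = inhibition below 40%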;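 also: fluorescence of freed AMC excited at 355 nm; 0% = enzyme without compound and 100% = no enzyme blank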
# Wee1 stabilizer – Wee1 degradation inhibitors, primary screen, cell-based, HeLa, Wee1K328M-luciferase, luminescence; AID 1321, 2008; Wee1-like protein kinase (Homo sapiens), P30291; 220,000 tested, 1.2% active; HeLa Luc-Wee1K328M stability; 100% = proteasome inhibitor MG132 effect; reporter increase, % at 5 µM;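 active = activation above the mean of all tested compounds plus 3 SD, set per screening run, cut at about 8.8% in these data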;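 also: cells exposed to compound for 20 h before luminescence read; 0% = DMSO alone and 100% = MG132 at 30 µM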
# KLK5 inh – human KLK5 protease inhibitors, primary screen, biochemical, 1536-well; Kallikrein-5 (Homo sapiens), Q9Y337; recombinant hK5, fluorogenic AMC substrate cleavage; inhibition, % at 5 µM; 210,000 tested, 0.59% active; AID 873, 2007;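 active = inhibition of 40% or more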;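 also: 0% = enzyme controls without compound and 100% = no-enzyme blanks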
# FXIIa inh 1536 – human FXIIa protease inhibitors, primary screen, biochemical, 1536-well; Coagulation factor XII (Homo sapiens), P00748; purified FXIIa, Boc-QGR-AMC fluorogenic substrate, 2 h; inhibition, % at 5 µM; 220,000 tested, 0.3% active; AID 800, 2007; in the data active = inhibition above about 40%;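 also: 0% = enzyme with no compound and 100% = blank without enzyme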
# Target sequence (P00748 20-372 limits assumed): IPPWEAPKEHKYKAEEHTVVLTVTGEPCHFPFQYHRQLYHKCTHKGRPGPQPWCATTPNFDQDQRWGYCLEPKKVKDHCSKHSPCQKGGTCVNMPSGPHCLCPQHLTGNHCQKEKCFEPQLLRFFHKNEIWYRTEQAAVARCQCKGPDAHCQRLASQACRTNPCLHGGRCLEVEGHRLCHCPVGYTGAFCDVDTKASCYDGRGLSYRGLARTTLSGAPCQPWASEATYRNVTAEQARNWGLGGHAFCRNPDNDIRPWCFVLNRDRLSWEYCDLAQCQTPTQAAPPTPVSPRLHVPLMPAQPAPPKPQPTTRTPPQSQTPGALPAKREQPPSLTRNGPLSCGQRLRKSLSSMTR
# Target sequence (P00748 373-615 limits assumed): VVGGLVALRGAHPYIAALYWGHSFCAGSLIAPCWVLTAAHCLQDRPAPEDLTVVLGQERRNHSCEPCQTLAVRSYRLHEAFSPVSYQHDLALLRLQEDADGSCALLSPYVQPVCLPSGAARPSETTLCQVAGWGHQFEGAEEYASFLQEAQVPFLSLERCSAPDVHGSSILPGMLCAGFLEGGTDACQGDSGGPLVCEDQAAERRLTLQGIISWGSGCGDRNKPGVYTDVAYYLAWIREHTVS
# thrombin 1536 – human alpha-thrombin inhibitors, primary screen, counter-screen for coagulation protease inhibitor project, biochemical, 1536-well, fluorogenic AMC substrate | Boc-VPR-AMC fluorogenic substrate cleavage | inhibition, % at 5 µM | 220,000 tested, 0.26% active | Prothrombin (Homo sapiens), P00734;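 active = inhibition at or above 40%; inactive = inhibition below 40%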;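 also: 0% = enzyme with no compound and 100% = wells without enzyme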
#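 Assay system: human alpha-thrombin enzyme. Reagent: Boc-VPR-AMC substrate, 15 µM final. Compound dosing: one concentration per compound, 5 µM, with 0.2% DMSO. Incubation: room-temperature reaction. Technique: AMC fluorescence, 355/460 nm. Measure: % inhibition relative to enzyme controls and enzyme-free blanks.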
# The depositor's hits bear a star; x = no result given. Only some compounds are listed: those with a hit (about 2.2% of all), similar ones and a draw of the others.
SMILES,FXIa inh 1536,Wee1 stabilizer,KLK5 inh,FXIIa inh 1536,thrombin 1536
CCN(CC)CCCNCC(=O)Nc1ccc(OC)c(Cl)c1,40,2,42*,37,11
COc1cccc(/C=C/C(=O)Nc2ccc3nc4n(c(=O)c3c2)CCCC4)c1OC,7,0,x,19,2
OC1(c2ccc(F)cc2)CCN(Cc2nnnn2Cc2cccs2)CC1,2,-2,36,11,61*
COc1ccc(-n2c(=O)c3c(C)c(C)sc3n(Cc3ccc(F)cc3)c2=O)c(OC)c1,-7,-1,-16,3,2
CCOc1ccc(OCC)c(NC(=O)C2CCCN(S(=O)(=O)c3cnc[nH]3)C2)c1 (stereo not given),9,-1,11,5,40*
NC(=S)N/N=C/c1ccc(-c2cc(Cl)c(Cl)cc2Cl)o1,-3,-3,-4,9,-11
CCc1nnc(NC(=O)CSc2nc3ccccc3o2)s1,7,2,42*,0,11
O=C(CN(Cc1cccs1)C(=O)CNS(=O)(=O)c1ccccc1)NCc1ccco1,-12,-2,89*,-2,5
Cc1ccccc1CN(C)C(C)C(=O)Nc1ccccc1F (stereo not given),7,1,-19,-3,-1
Cn1c(Sc2ccc(C(F)(F)F)cc2[N+](=O)[O-])nnc1-c1ccccc1,16,1,51*,29,25
COC(=O)c1c(C)nn(-c2ccccc2)c1-n1cccc1,14,-2,33,33,41*
O=C(Nc1ccc2ncccc2c1)c1cc(Cl)ccc1Cl,0,-1,-1,2,0
Cc1ccc(S(=O)(=O)C2(C(=O)Nc3cccnc3)CC2)cc1,-9,-2,-5,-1,2
Cc1cc(F)ccc1S(=O)(=O)Nc1ccccc1C(=O)Nc1ncn[nH]1,0,0,1,-2,3
COc1cc(CNC(C)(C)CO)ccc1OCC(=O)Nc1ccc(Br)cc1,-7,0,42*,9,3
COc1ccc(-n2c(Cc3cccn3C)nnc2SCC(=O)N2CCOCC2)cc1,1,13*,-8,9,2
CN1CCN(C(CNS(=O)(=O)c2ccc(Cl)cc2)c2cccnc2)CC1 (stereo not given),2,-1,42*,12,16
C#CCn1cc(C=C2C(=O)c3ccccc3C2=O)c2ccccc21,17,-4,-14,22,1
Cc1cc(-c2ccco2)n(CC(=O)NCc2ccccc2)n1,10,-3,-3,7,2
Cc1ccc(C)n1-c1ccc(-c2nnco2)cc1,1,-2,21,-5,40*
COc1ccc(NC(=S)N2CCN(C(=O)c3ccccc3)CC2)cc1,-4,-1,-6,2,3
Fc1ccc(NC(=S)Nc2cccnc2)c(F)c1F,-5,9.5*,-14,1,-1
O=C(NNc1ccc(Cl)cc1)c1sccc1Cl,-5,0,-6,6,1
CC1(C)CC(=O)C=C(NNC(=O)c2ccccc2O)C1,32,-2,-34,60*,3
COC(=O)c1ccc(NC(=O)C2CCN(S(C)(=O)=O)CC2)cc1,6,11*,-13,16,1
SMILES,FXIa inh 1536,Wee1 stabilizer,KLK5 inh,FXIIa inh 1536,thrombin 1536
O=C(c1ccc(Cl)cc1)c1c[nH]c(C(=O)NNc2ccccc2)c1,8,3,14,8,24
CSc1sc(C(=O)N2CCCCC2)c(-c2cccs2)c1C#N,-2,2,2,8,4
Clc1ccc(-c2cc(-c3nnc4n3CCCCC4)c3ccccc3n2)cc1,1,-3,-3,12,-2
N#CCc1ccc(NS(=O)(=O)c2ccc(C3CCCCC3)cc2)cc1,-4,-2,-10,2,-7
Cc1nn(C(C)C(=O)NCC2CCCO2)c(=O)c2cc3occc3n12 (stereo not given),7,1,43*,3,11
CCc1ccc(-n2c(=O)c3ccccc3n(CC(=O)C(C)(C)C)c2=O)cc1,-6,1,-11,-4,-3
CC(C)CN(C(=O)c1nn(C)c(=O)c2ccccc12)c1nc2ccccc2s1,2,2,-1,7,-3
O=C(NCc1ccc2c(c1)OCO2)c1c[nH]c2ccc(S(=O)(=O)N3CCOCC3)cc2c1=O,6,0,-12,13,55*
CC1=C(C(=O)OCc2ccccc2)C(c2cccnc2)c2c(n(C)c(=O)n(C)c2=O)N1 (stereo not given),-4,-2,-27,14,1
COc1ccc(C(=O)NNC2=CC(=O)CC(C)(C)C2)cc1,14,1,49*,12,15
O=C(Nc1ccc(S(=O)(=O)N2CCOCC2)cc1)c1cc(-c2ccccc2O)n[nH]1,-1,10*,-2,5,-1
CCn1c(=O)n(CC)c2cc(S(=O)(=O)Nc3cc(C)cc(C)c3C#N)ccc21,-3,5,-5,7,-8
Cc1ccc(N(C(=O)Nc2ccccc2)C2=NCC(C)S2)cc1 (stereo not given),6,-1,7,10,0
Cn1c(=O)n(C)c2cc(S(=O)(=O)O)ccc21,-2,9.0*,-19,9,-2
O=C(Nc1cccc(S(=O)(=O)N2CCOCC2)c1)c1cnccn1,-1,0,-2,3,-4
O=C(CCC(=O)N1CCN(c2ccccn2)CC1)Nc1nnc(C(F)(F)F)s1,0,-4,0,3,-9
CNC(=O)/C(C#N)=C/c1c(N(Cc2ccccc2)Cc2ccccc2)nc2c(C)cccn2c1=O,10,-2,49*,24,25
CC(C)c1csc(CN2CCCC(CCC(=O)NCc3ccccc3F)C2)n1 (stereo not given),50*,2,27,28,5
COc1ccc(C(=S)N2CCN(C)CC2)cc1Br,7,4,7,6,2
COC(=O)c1cc(CSc2nnc(NC3CCCCC3)s2)oc1C,6,0,42*,22,17
CCCC(=O)Nc1ccc(NC(=O)c2ccccc2)nc1,-2,10*,-1,6,-2
CC1=NNC(=O)c2ccccc2O1,0,0,0,10,-1
COc1ccccc1NC(=S)NC1CCCCCC1,-9,2,4,-1,-4
O=C(CCc1ccc(S(=O)(=O)N2CCCCC2)cc1)c1nnc(-c2ccccc2)o1,-15,5,-23,6,-3
CC(=O)OCC1(C)CN(c2ccccc2)N(C(=O)c2ccc(C(C)(C)C)cc2)C1=O (stereo not given),-5,-1,-1,1,43*
O=C(COC(=O)c1cc(-c2ccco2)nc2ccccc12)NCc1ccccc1,-2,-3,-51,22,2
O=C(C[n+]1cccc(CNC(=O)c2ccc(OC(F)F)cc2)c1)Nc1cc(C(F)(F)F)ccc1Cl,10,0,61*,24,36
